# Assay results as given in ChEMBL document CHEMBL4359877, “Identification of benzothiazinones containing an oxime functional moiety as new anti-tuberculosis agents” (Eur J Med Chem, 2019).
# How the values were obtained:
# [1] = tested on: Mycobacterium tuberculosis; test: Antimycobacterial activity against multidrug-resistant Mycobacterium tuberculosis isolate 16995 assessed as reduction in bacterial cell growth incubated for 7 days by microplate alamar blue assay; format: functional; details: isolate 16995, 168 h
# In short: (§1)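 MABA: H37Rv or clinical MDR isolates (resistant to INH and RFP, Beijing Chest Hospital patients) grown to late log phase in 7H9 with glycerol, Tween 80 and ADC, washed, filtered and frozen. Two-fold compound dilutions with 2 × 10⁵ CFU per well, 37 °C; Alamar blue plus Tween 80 added on day 7, fluorescence (ex 530/em 590) read after 16–24 h. MIC = lowest concentration giving ≥90% fluorescence reduction versus mean of bacterium-only controls; RIF and INH as positive controls.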
# [2] = tested on: Mycobacterium tuberculosis; test: Antimycobacterial activity against multidrug-resistant Mycobacterium tuberculosis isolate 16833 assessed as reduction in bacterial cell growth incubated for 7 days by microplate alamar blue assay; format: functional; details: isolate 16833, 168 h; in short: as §1
Structure (SMILES),MIC90 [1],MIC90 [2]
CCO/N=C(\C)CN1CCN(c2nc(=O)c3cc(C(F)(F)F)cc([N+](=O)[O-])c3s2)CC1,0.01 µg/mL,< 0.016 µg/mL
C/C(CN1CCN(c2nc(=O)c3cc(C(F)(F)F)cc([N+](=O)[O-])c3s2)CC1)=N\OCc1ccccc1,0.01 µg/mL,< 0.016 µg/mL
CCON=C1CCC(CN2CCN(c3nc(=O)c4cc(C(F)(F)F)cc([N+](=O)[O-])c4s3)[C@@H](C)C2)CC1 (some centres undefined),< 0.016 µg/mL,< 0.016 µg/mL
CON=C1CCC(CN2CCN(c3nc(=O)c4cc(C(F)(F)F)cc([N+](=O)[O-])c4s3)C[C@@H]2C)CC1 (some centres undefined),< 0.016 µg/mL,< 0.016 µg/mL
CO/N=C(\C)CCN1CCN(c2nc(=O)c3cc(C(F)(F)F)cc([N+](=O)[O-])c3s2)CC1,< 0.016 µg/mL,0.017 µg/mL
CON=C1CCC(CN2CCN(c3nc(=O)c4cc(C(F)(F)F)cc([N+](=O)[O-])c4s3)C[C@H]2C)CC1 (some centres undefined),< 0.016 µg/mL,< 0.016 µg/mL
CON=C1CCC(CN2CCN(c3nc(=O)c4cc(C(F)(F)F)cc([N+](=O)[O-])c4s3)[C@@H](C)C2)CC1 (some centres undefined),< 0.016 µg/mL,< 0.016 µg/mL
CCON=C1CCC(CN2CCN(c3nc(=O)c4cc(C(F)(F)F)cc([N+](=O)[O-])c4s3)C[C@H]2C)CC1 (some centres undefined),< 0.016 µg/mL,< 0.016 µg/mL
CON=C1CCC(CN2CCN(c3nc(=O)c4cc(C(F)(F)F)cc([N+](=O)[O-])c4s3)CC2)CC1 (centres undefined),< 0.016 µg/mL,< 0.016 µg/mL
CCON=C1CCC(CN2CCN(c3nc(=O)c4cc(C(F)(F)F)cc([N+](=O)[O-])c4s3)C[C@@H]2C)CC1 (some centres undefined),< 0.016 µg/mL,< 0.016 µg/mL
CCON=C1CCC(CN2C(C)CN(c3nc(=O)c4cc(C(F)(F)F)cc([N+](=O)[O-])c4s3)CC2C)CC1 (centres undefined),< 0.016 µg/mL,< 0.016 µg/mL
CCO/N=C(\C)CCN1CCN(c2nc(=O)c3cc(C(F)(F)F)cc([N+](=O)[O-])c3s2)CC1,< 0.016 µg/mL,< 0.016 µg/mL
CCON=C1CCC(CN2CCN(c3nc(=O)c4cc(C(F)(F)F)cc([N+](=O)[O-])c4s3)[C@H](C)C2)CC1 (some centres undefined),< 0.016 µg/mL,< 0.016 µg/mL
CCON=C1CC(CN2CCN(c3nc(=O)c4cc(C(F)(F)F)cc([N+](=O)[O-])c4s3)CC2)C1 (centres undefined),< 0.016 µg/mL,< 0.016 µg/mL
CCON=C1CCC(CN2CCN(c3nc(=O)c4cc(C(F)(F)F)cc([N+](=O)[O-])c4s3)CC2C)CC1 (centres undefined),< 0.016 µg/mL,< 0.016 µg/mL
CON=C1CCC(CN2CCN(c3nc(=O)c4cc(C(F)(F)F)cc([N+](=O)[O-])c4s3)CC2C)CC1 (centres undefined),< 0.016 µg/mL,< 0.016 µg/mL
CCON=C1CCC(CN2CCN(c3nc(=O)c4cc(C(F)(F)F)cc([N+](=O)[O-])c4s3)CC2)CC1 (centres undefined),< 0.016 µg/mL,< 0.016 µg/mL
C/C(CCN1CCN(c2nc(=O)c3cc(C(F)(F)F)cc([N+](=O)[O-])c3s2)CC1)=N\OCc1ccccc1,< 0.016 µg/mL,< 0.016 µg/mL
CON=C1CCC(CN2C(C)CN(c3nc(=O)c4cc(C(F)(F)F)cc([N+](=O)[O-])c4s3)CC2C)CC1 (centres undefined),< 0.016 µg/mL,< 0.016 µg/mL
NNC(=O)c1ccncc1 [ISONIAZID],> 40 µg/mL,> 40 µg/mL
O=c1nc(N2CCN(CC3CCCCC3)CC2)sc2c([N+](=O)[O-])cc(C(F)(F)F)cc12 [MACOZINONE],< 0.016 µg/mL,< 0.016 µg/mL
CO[C@H]1/C=C/O[C@@]2(C)Oc3c(C)c(O)c4c(O)c(c(/C=N/N5CCN(C)CC5)c(O)c4c3C2=O)NC(=O)/C(C)=C\C=C\[C@H](C)[C@H](O)[C@@H](C)[C@@H](O)[C@@H](C)[C@H](OC(C)=O)[C@@H]1C [RIFAMPIN],> 40 µg/mL,> 40 µg/mL
